Laboratory results from ChEMBL document CHEMBL1136151, “Suzuki cross-coupling approaches to the synthesis of bioactive 3-substituted and 5-substituted-4-methoxy-6-methyl-2-pyrones” (Bioorg Med Chem Lett, 2003).

Legend:
Bacillus subtilis = assay: Antimicrobial activity against Bacillus subtilis was determined after 96 hours of incubation; type: functional
Summary of the method: (§1)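 Disk diffusion: cellulose disks loaded with test compound and placed on bacterial plates, with an EtOH control disk. Incubation 96 h. Read-out is the radius (mm) of the inhibition zone.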

Staphylococcus aureus = assay: Antimicrobial activity against Staphylococcus aureus was determined after 96 hours of incubation; type: functional; summary of the method: as §1
Botrytis cinerea [1] = assay: Percent growth of Botrytis cinerea after 7 days of incubation; type: functional; set-up: concentration or dose not given beside the values
Summary of the method: (§2)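 Fungal plate assay: pyrone dissolved in absolute EtOH at 10mg/mL and pipetted 2 cm offset from the centre of the plate containing the organism. EtOH alone served as control. Growth is recorded as percentage of the organism after 72 h and after 7 days of incubation.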

Thanatephorus cucumeris [2] = assay: Percent growth of Rhizoctonia solani after 72 hours of incubation; type: functional; set-up: concentration or dose not given beside the values; summary of the method: as §2
Saccharomyces cerevisiae = assay: Antimicrobial activity against Saccharomyces cerevisiae was determined after 48 hours of incubation; type: functional
Summary of the method: (§3)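 Disk diffusion on yeast plates: cellulose disks carrying test compound, with an EtOH control. Incubation 48 h. The inhibition zone radius is recorded in mm.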

Escherichia coli = assay: Antimicrobial activity against Escherichia coli was determined after 96 hours of incubation; type: functional; summary of the method: as §1
Candida albicans = assay: Antimicrobial activity against Candida albicans was determined after 48 hours of incubation; type: functional; summary of the method: as §3
Aspergillus niger [3] = assay: Percent growth of Aspergillus niger after 7 days of incubation; type: functional; set-up: concentration or dose not given beside the values; summary of the method: as §2
Fusarium oxysporum [4] = assay: Percent growth of Fusarium oxysporum after 7 days of incubation; type: functional; set-up: concentration or dose not given beside the values; summary of the method: as §2
Aspergillus niger [5] = assay: Percent growth of Aspergillus niger after 72 hours of incubation; type: functional; set-up: concentration or dose not given beside the values; summary of the method: as §2
[6] = system: Globisporangium mamillatum; assay: Percent growth of Pythium mammillatum after 7 days of incubation; NT=Not tested; type: functional; summary of the method: as §2
Thanatephorus cucumeris [7] = assay: Percent growth of Rhizoctonia solani after 7 days of incubation; type: functional; set-up: concentration or dose not given beside the values; summary of the method: as §2
Fusarium oxysporum [8] = assay: Percent growth of Fusarium oxysporum after 72 hours of incubation; type: functional; set-up: concentration or dose not given beside the values; summary of the method: as §2
[9] = system: Schizosaccharomyces pombe; assay: Antimicrobial activity against Schizosaccharomyces pombe was determined after 48 hours of incubation; type: functional; summary of the method: as §3
Botrytis cinerea [10] = assay: Percent growth of Botrytis cinerea after 72 hours of incubation; type: functional; set-up: concentration or dose not given beside the values; summary of the method: as §2
Globisporangium ultimum [11] = assay: Percent growth of Pythium ultimum after 72 hours of incubation; type: functional; set-up: concentration or dose not given beside the values; summary of the method: as §2
[12] = system: Globisporangium mamillatum; assay: Percent growth of Pythium mammillatum after 72 hours of incubation; type: functional; set-up: concentration or dose not given beside the values; summary of the method: as §2
Globisporangium ultimum [13] = assay: Percent growth of Pythium ultimum after 7 days of incubation; type: functional; set-up: concentration or dose not given beside the values; summary of the method: as §2
K562 = assay: In vitro growth inhibitory activity against K562 human chronic myelogenous leukemia cell line was determined; type: functional, cell-based
Summary of the method: (§4)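 Cell growth inhibition measured in cultured tumour cells by MTT assay. IC50 derived from the growth inhibition.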

A2780 = assay: In vitro growth inhibitory activity against A2780 human ovarium carcinoma cell line was determined; type: functional, cell-based; summary of the method: as §4
[14] = system: Globisporangium mamillatum; assay: Percent growth of Pythium mammillatum after 7 days of incubation; type: functional; set-up: concentration or dose not given beside the values; summary of the method: as §2

SMILES | Activity (Bacillus subtilis) [mm] | Activity (Staphylococcus aureus) [mm] | Growth (Botrytis cinerea [1]) [%] | Growth (Thanatephorus cucumeris [2]) [%] | Activity (Saccharomyces cerevisiae) [mm] | Activity (Escherichia coli) [mm] | Activity (Candida albicans) [mm] | Growth (Aspergillus niger [3]) [%] | Growth (Fusarium oxysporum [4]) [%] | Growth (Aspergillus niger [5]) [%] | Growth [6] [%] | Growth (Thanatephorus cucumeris [7]) [%] | Growth (Fusarium oxysporum [8]) [%] | Activity [9] [mm] | Growth (Botrytis cinerea [10]) [%] | Growth (Globisporangium ultimum [11]) [%] | Growth [12] [%] | Growth (Globisporangium ultimum [13]) [%] | IC50 (K562) [µM] | Growth [14] [%] | also measured
COc1cc(=O)oc(C)c1-c1ccc(C)cc1 | 8 | 0 | 100 | 61 | 0 | 6 | 0 | >95 | 54 | >90 | 100 | 100 | 10 | 20 | 49 |  |  |  |  |  | 
CCC/C=C/c1c(OC)cc(=O)oc1C | 16 | 0 | 100 | 50 | 10 | 17 | 11 | 90 | 35 | 82 | 100 | 100 | 8 | 20 | 39 | 100 | 43 | 100 |  |  | 
CCCCCC/C=C/c1c(OC)cc(C)oc1=O | 18 | 0 | 100 | 53 | 0 | 0 | 0 | 95 | 60 | 89 |  | 100 | 11 | 0 | 60 | 100 | 25 | 100 | 30.1 | 100 | IC50 (A2780): 30.3 µM
CCCCCC/C=C/c1c(OC)cc(=O)oc1C | 16 | 16 | 94 | 40 | 0 | 14 | 18 | 93 | 46 | 90 | 90 | 100 | 10 | 22 | 29 | 100 | 22 | 100 | 33.3 |  | IC50 (A2780): 26.9 µM
CCCC/C=C/c1c(OC)cc(C)oc1=O | 19 | 21 | 100 | 43 | 0 | 20 | 0 | 91 | 48 | 77 |  | 100 | 8 | 0 | 51 | 37 | 35 | 57 |  | 100 | 
CCCC/C=C/c1c(OC)cc(=O)oc1C | 17 | 15 | 100 | 41 | 15 | 18 | 18 | >95 | 35 | 68 |  | 93.4 | 7 | 31 | 33 | 100 | 34 | 100 |  | 92 | 
